How the values were obtained:
[1] = system: Rhizoctonia solani; experiment: Fungicidal activity against Rhizoctonia solani at 50 ug/ml by growth inhibition method; type: functional; conditions: read-out: GI
Summary of the method: (§1)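 Mycelial growth inhibition on potato dextrose agar. The panel covered Alternaria solani, Botrytis cinerea, Cercospora arachidicola, C. beticola, Colletotrichum lagenarium, Fusarium oxysporum, Gibberella zeae, Puccinia triticina, Phytophthora infestans, Physalospora piricola, Pellicularia sasakii and Rhizoctonia solani.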

[2] = system: Puccinia triticina; experiment: Fungicidal activity against Puccinia triticina at 50 ug/ml by growth inhibition method; type: functional; conditions: read-out: GI; summary of the method: as §1
[3] = system: Thanatephorus cucumeris; experiment: Fungicidal activity against Thanatephorus cucumeris at 50 ug/ml by growth inhibition method; type: functional; conditions: read-out: GI; summary of the method: as §1
[4] = system: Botryosphaeria berengeriana; experiment: Fungicidal activity against Botryosphaeria berengeriana at 50 ug/ml by growth inhibition method; type: functional; conditions: read-out: GI; summary of the method: as §1
[5] = system: Phytophthora infestans; experiment: Fungicidal activity against Phytophthora infestans at 50 ug/ml by growth inhibition method; type: functional; conditions: read-out: GI; summary of the method: as §1
[6] = system: Fusarium graminearum; experiment: Fungicidal activity against Fusarium graminearum at 50 ug/ml by growth inhibition method; type: functional; conditions: read-out: GI; summary of the method: as §1
[7] = system: Colletotrichum lagenaria; experiment: Fungicidal activity against Colletotrichum lagenaria at 50 ug/ml by growth inhibition method; type: functional; conditions: read-out: GI; summary of the method: as §1
[8] = system: Cercospora beticola; experiment: Fungicidal activity against Cercospora beticola at 50 ug/ml by growth inhibition method; type: functional; conditions: read-out: GI; summary of the method: as §1
[9] = system: Mycosphaerella arachidis; experiment: Fungicidal activity against Mycosphaerella arachidis at 50 ug/ml by growth inhibition method; type: functional; conditions: read-out: GI; summary of the method: as §1
[10] = system: Alternaria solani; experiment: Fungicidal activity against Alternaria solani at 50 ug/ml by growth inhibition method; type: functional; conditions: read-out: GI; summary of the method: as §1
[11] = system: Nicotiana tabacum; experiment: Induction of systemic acquired resistance activity in TMV infected-Nicotiana tabacum (tobacco) leaves at 50 ug/ml; type: functional
Summary of the method: (§2)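 Tobacco/TMV system used for systemic acquired resistance induction. Inhibition ratio calculated from mean lesion numbers on inoculated leaves relative to corresponding control. Tiadinil and ribavirin run as controls.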

[12] = system: Nicotiana tabacum; experiment: Phytotoxicity against Nicotiana tabacum (tobacco) plant; type: organism-based; conditions: in vivo
[13] = system: Nicotiana tabacum; experiment: Induction of systemic acquired resistance activity in TMV infected-Nicotiana tabacum (tobacco) leaves at 100 ug/ml; type: functional; summary of the method: as §2
[14] = system: Tobacco mosaic virus; experiment: In vivo antiviral activity against Tobacco mosaic virus (TMV) infected tobacco leaves assessed as inactivation effect at 100 ug/ml co-treated with virus for 30 min before inoculation onto leaves measured at 2-3 days after viral challenge; type: functional
Summary of the method: (§3)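 TMV (5.88 10-2 μg/mL) mixed with equal volume of compound solution for 30 min, then rubbed onto upper three leaves of six-leaf tobacco; solvent on lower three leaves as control. Lesions counted 2-3 days later, three repetitions. Inhibition (%) = (CK − A)/CK × 100 from mean lesion counts.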

[15] = system: Tobacco mosaic virus; experiment: In vivo antiviral activity against Tobacco mosaic virus (TMV) infected tobacco leaves assessed as inactivation effect at 500 ug/ml co-treated with virus for 30 min before inoculation onto leaves measured at 2-3 days after viral challenge; type: functional; summary of the method: as §3
[16] = system: Tobacco mosaic virus; experiment: In vivo antiviral activity against Tobacco mosaic virus (TMV) infected tobacco leaves assessed as curative effect at 100 ug/ml treated after viral inoculation measured at 2-3 days after viral challenge; type: functional
Summary of the method: (§4)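 Curative test: whole six-leaf tobacco leaves rubbed with TMV (5.88 10-2 μg/mL), dried in greenhouse, then compound smeared on upper three leaves and solvent on lower three as control. Local lesions scored 2-3 days after inoculation, three repetitions. Inhibition (%) = (CK − A)/CK × 100 on mean lesion numbers.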

[17] = system: Tobacco mosaic virus; experiment: In vivo antiviral activity against Tobacco mosaic virus (TMV) infected tobacco leaves assessed as curative effect at 500 ug/ml treated after viral inoculation measured at 2-3 days after viral challenge; type: functional; summary of the method: as §4
[18] = system: Tobacco mosaic virus; experiment: In vivo antiviral activity against Tobacco mosaic virus (TMV) infected tobacco leaves assessed as protective effect at 100 ug/ml treated 12 hr before viral inoculation measured at 2-3 days after viral challenge; type: functional
Summary of the method: (§5)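 Six-leaf tobacco; compound solution smeared over whole leaves, dried in greenhouse, then after 12 h TMV (5.88 10-2 μg/mL) rubbed onto upper three leaves, with solvent on lower three leaves as control. Local lesions counted 2-3 days post-inoculation, three repetitions. Inhibition (%) = (CK − A)/CK × 100 from mean lesion numbers.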

[19] = system: Tobacco mosaic virus; experiment: In vivo antiviral activity against Tobacco mosaic virus (TMV) infected tobacco leaves assessed as protective effect at 500 ug/ml treated 12 hr before viral inoculation measured at 2-3 days after viral challenge; type: functional; summary of the method: as §5
[20] = system: Tobacco mosaic virus; experiment: In vitro antiviral activity against Tobacco mosaic virus (TMV) infected tobacco leaves at 100 ug/ml; type: functional
[21] = system: Tobacco mosaic virus; experiment: In vitro antiviral activity against Tobacco mosaic virus (TMV) infected tobacco leaves at 500 ug/ml; type: functional
[22] = system: Fusarium oxysporum; experiment: Fungicidal activity against Fusarium oxysporum at 50 ug/ml by growth inhibition method; type: functional; conditions: read-out: GI; summary of the method: as §1
[23] = system: Botrytis cinerea; experiment: Fungicidal activity against Botryotinia fuckeliana at 50 ug/ml by growth inhibition method; type: functional; conditions: read-out: GI; summary of the method: as §1
[24] = system: Tobacco mosaic virus; experiment: In vitro antiviral activity against Tobacco mosaic virus (TMV) infected tobacco leaves at 200 ug/ml; type: functional

| SMILES | inhibition of growth at 50 µg/mL [3] | inhibition of growth at 50 µg/mL [4] | inhibition of growth at 50 µg/mL [5] | inhibition of growth at 50 µg/mL [6] | inhibition of growth at 50 µg/mL [7] | inhibition of growth at 50 µg/mL [8] | inhibition of growth at 50 µg/mL [9] | inhibition of growth at 50 µg/mL [10] | Activity [11] | Activity [12] | Activity [13] | Activity [14] | Activity [15] | Activity [16] | Activity [17] | Activity [18] | Activity [19] | inhibition at 500 µg/mL [21] | inhibition of growth at 50 µg/mL [22] | inhibition of growth at 50 µg/mL [23] | also measured |
| --- | --- | --- | --- | --- | --- | --- | --- | --- | --- | --- | --- | --- | --- | --- | --- | --- | --- | --- | --- | --- | --- |
| Cc1ccc(N(C(=O)c2nnsc2C)C(C(=O)NC(C)C)c2ccccc2F)cc1F (stereo not given) | 0% | 0% | 44% | 27% | 14% | 13% | 0% | 38% | 59% | Non-toxic | 7% | 73% | 74% | 47% | 60% | 27% | 60% | 46% |  |  | inhibition of growth at 50 µg/mL [1]: 15%; inhibition of growth at 50 µg/mL [2]: 0%; inhibition at 100 µg/mL [20]: 16% |
| Cc1cccc(C(C(=O)NC(C)C)N(C(=O)c2nnsc2C)c2ccc(C)c(Cl)c2)c1 (stereo not given) | 63% | 51% | 8% | 37% | 13% | 17% | 38% | 44% | 65% | Non-toxic | 49% | 72% | 82% | 33% | 40% | 14% | 48% | 34% | 14% | 76% | inhibition at 200 µg/mL [24]: 18% |
| Cc1ccc(N(C(=O)c2nnsc2C)C(C(=O)NC(C)C)c2ccccc2C)cc1Cl (stereo not given) | 69% | 31% | 10% | 37% | 10% | 17% | 21% | 40% | 37% | Non-toxic | 0% | 23% | 50% | 21% | 42% | 13% | 38% | 12% | 19% | 76% | inhibition at 200 µg/mL [24]: 58% |
| Cc1ccc(N(C(=O)c2nnsc2C)C(C(=O)NC(C)C)c2ccc([N+](=O)[O-])cc2)cc1F (stereo not given) | 22% | 0% | 13% | 0% | 0% | 25% | 27% | 0% | 66% | Non-toxic | 7% | 65% | 62% | 0% | 17% | 26% | 27% | 25% |  |  | inhibition of growth at 50 µg/mL [1]: 17%; inhibition of growth at 50 µg/mL [2]: 0%; inhibition at 100 µg/mL [20]: 9% |
| Cc1ccc(N(C(=O)c2nnsc2C)C(C(=O)NC(C)C)c2ccccc2)cc1Cl (stereo not given) | 64% | 47% | 12% | 13% | 11% | 0% | 21% | 39% | 33% | Non-toxic | 41% | 50% | 65% | 30% | 46% | 40% | 57% | 43% | 36% | 85% | inhibition at 200 µg/mL [24]: 30% |
| Cc1ccc(NC(=O)c2snnc2C)cc1Cl [TIADINIL] | 46% | 74% | 46% | 36% |  | 40% | 18% |  | 50% | Non-toxic | 52% | 42% | 59% | 46% | 58% | 57% | 75% | 48% | 48% | 67% | inhibition of growth at 50 µg/mL [1]: 1%; inhibition at 100 µg/mL [20]: 25% |
